The results in this text go back to ChEMBL document CHEMBL2407020, “Design, synthesis, and evaluation of novel VEGFR2 kinase inhibitors: discovery of [1,2,4]triazolo[1,5-a]pyridine derivatives with slow dissociation kinetics” (Bioorg Med Chem, 2013).

In brackets after ≈: the same amount, converted by molar mass.

Data set [1] in a line: Metabolic stability in human liver microsomes. Type of data set: ADME, Microsome. The settings on record: read-out: Stability. In a few lines:
(§1)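 Metabolic stability measured in hepatic microsomes, expressed in µL/min/mg.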
(Liver microsomes are a subcellular fraction often used to study metabolism.)

A short description of data set [2]: Metabolic stability in mouse liver microsomes. Type of data set: ADME, Microsome. Conditions: read-out: Stability. In a few lines:
as §1

Data set [3] in a line: Kinetic solubility of the compound in 2nd fluid of Disintegration Test of the Japanese Pharmacopoeia at pH 6.8. Type of data set: physicochemical. Conditions: read-out: Kinetic_solubility. A digest of the protocol:
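Kinetic solubility measured in JP2 (2nd fluid of Disintegration Test, Japanese Pharmacopoeia), pH 6.8.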

Turning to `Cc1cc(C(=O)Nc2cccc(Oc3ccc4nc(NC(=O)C5CC5)cn4n3)c2)n(C)n1`, the microsomal CLint amounted to 6 µL/min/mg in data set [1] and 43 µL/min/mg in data set [2]. Besides, in data set [3], the solubility kinetic was found to be 1.7 µg/mL (≈ 3.94 µM).

`Cc1cc(C(=O)Nc2cccc(Oc3ccc4nc(NC(=O)C5CC5)nn4c3)c2)n(C)n1`: the solubility kinetic in data set [3] is 1.2 µg/mL (≈ 2.78 µM).

Consider `Cc1cc(C(=O)Nc2cc(Oc3ccc4nc(NC(=O)C5CC5)nn4c3)ccc2C)n(C)n1`, for which, in data set [3], the solubility kinetic is 53 µg/mL (≈ 119 µM).

Consider `Cc1cc(NC(=O)c2cc(C)nn2C)cc(Oc2ccc3nc(NC(=O)C4CC4)nn3c2)c1`, for which the solubility kinetic in data set [3] stood at 3.2 µg/mL (≈ 7.18 µM).

As for `Cc1cc(C(=O)Nc2cc(Oc3ccc4nc(NC(=O)C5CC5)nn4c3)ccc2F)n(C)n1`, the microsomal CLint was found to be 10 µL/min/mg in data set [1] and 45 µL/min/mg in data set [2]. Also, in data set [3], the solubility kinetic worked out at 65 µg/mL (≈ 145 µM).

As to `Cc1cc(C(=O)Nc2cccc(Oc3ccc4nc(NC(=O)C5CC5)cn4c3)c2)n(C)n1`, the solubility kinetic in data set [3] came to 0.73 µg/mL (≈ 1.7 µM).

Consider `Cc1cc(C(=O)Nc2cc(Oc3ccc4nc(NC(=O)C5CC5)cn4c3)ccc2C)n(C)n1`, for which the solubility kinetic in data set [3] was 2.9 µg/mL (≈ 6.52 µM).

As to `Cc1cc(C(=O)Nc2cccc(Oc3ccc4nc(NC(=O)C5CC5)sc4n3)c2)n(C)n1`, in data set [3], the solubility kinetic was less than 0.04 µg/mL.

With `Cc1cc(C(=O)Nc2cc(Oc3ccc4nc(NC(=O)C5CC5)sc4n3)ccc2C)n(C)n1`, the solubility kinetic in data set [3] worked out at 4.8 µg/mL (≈ 10.4 µM).

Consider `Cc1cc(C(=O)Nc2ccc(C)c(Oc3ccc4nc(NC(=O)C5CC5)nn4c3)c2)n(C)n1`, for which the solubility kinetic in data set [3] came out at 3.7 µg/mL (≈ 8.31 µM).

For the molecule `Cc1nc(C(=O)Nc2cc(Oc3ccc4nc(NC(=O)C5CC5)nn4c3)ccc2C)c(C)s1`, the solubility kinetic in data set [3] is 0.16 µg/mL (≈ 0.346 µM).

Consider `Cc1ccc(Oc2ccc3nc(NC(=O)C4CC4)nn3c2)cc1NC(=O)c1scc(C)c1Cl`, for which, in data set [3], the solubility kinetic was found to be 1.2 µg/mL (≈ 2.49 µM).

As to `Cc1ccc(Oc2ccc3nc(NC(=O)C4CC4)nn3c2)cc1NC(=O)c1cn(C)nc1C`, the figures for the microsomal CLint in data set [1] and in data set [2] were 6 µL/min/mg and 78 µL/min/mg, respectively. The solubility kinetic in data set [3] is greater than 93 µg/mL.

As to `Cc1ccc(Oc2ccc3nc(NC(=O)C4CC4)nn3c2)cc1NC(=O)c1ccnn1C`, the solubility kinetic in data set [3] was greater than 80 µg/mL.

As for `Cc1ccc(Oc2ccc3nc(NC(=O)C4CC4)nn3c2)cc1NC(=O)CC(C)C`, the solubility kinetic in data set [3] is 12 µg/mL (≈ 29.4 µM).

As for `Cc1ccc(Oc2ccc3nc(NC(=O)C4CC4)nn3c2)cc1NC(=O)C1CCC1`, the solubility kinetic in data set [3] is greater than 78 µg/mL.

As for `Cc1cc(C(=O)Nc2cccc(Oc3ccc4nc(NC(=O)C5CC5)sc4c3)c2)n(C)n1`, in data set [3], the solubility kinetic was 0.22 µg/mL (≈ 0.492 µM).
